Calls of active or inactive are those of the source. The calls are words filed in the database; no cut-off is given here.
Experiments:
[1] = molecular target: Bcl-2-like protein 1 (Homo sapiens) (UniProt Q07817); test: Inhibition of Bcl-xL at 200 uM by 1D 1H NMR binding assay
[2] = Cytotoxicity against human PC3-ML cells assessed as cell viability after 72 hrs by ATP-LITE assay; type: functional, cell-based
Method in brief: (§1)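 ATP-LITE viability readout. Seeded 24 h before dosing (H460, H1299 at 2000 cells/well; PC3 at 3000 cells/well) in 12F2 or RPMI1640 with 5 mM L-glutamine, 5% FBS and pen/strep. Fresh 5% medium added, then compounds in 0.1% DMSO final. Viability read after 72 h treatment and normalized to DMSO-treated cells.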

[3] = Cytotoxicity against human H1299 cells assessed as cell viability after 72 hrs by ATP-LITE assay; type: functional, cell-based; details: NCI-H1299, 72 h; method in brief: as §1
[4] = Induction of apoptosis in human RS11846 cells after 1 to 2 days by FITC-annexin V and propidium iodide assay; type: functional, cell-based
[5] = system: NCI-H460; test: Cytotoxicity against human H460 cells assessed as cell viability after 72 hrs by ATP-LITE assay; type: functional, cell-based; details: NCI-H460, 72 h; method in brief: as §1
[6] = (§2) Induction of apoptosis in human BP3 cells after 1 to 2 days by FITC-annexin V and propidium iodide assay; type: functional, cell-based
[7] = Stability in rat plasma after 1 hr at 37.5 degC; type: ADME, cell-free; details: read-out: Stability
Method in brief: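 Compound incubated in rat plasma for 1 h; percentage of parent remaining was reported.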

[8] = Membrane permeability assessed as drug permeation at 100 uM at pH 7.2 after 8 hrs by PAMPA; type: ADME; details: pH 7.2, 8 h
[9] = Chemical stability after 60 days at room temperature by HPLC/LC-MS analysis; type: physicochemical; details: 1440 h
Method in brief: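 Solid compounds stored in air at room temperature for 60 days. Stability followed by HPLC combined with LC-MS.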

[10] = Stability in rat liver microsome at 4 uM after 1 hr; type: ADME; details: liver microsomes, read-out: Stability
Method in brief: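 Compound incubated for 1 h in rat microsomal preparations; percentage of parent remaining was reported.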

[11] = system: Mus musculus; test: Toxicity in human Bcl2 expressing B6 transgenic mouse administered as single dose at 72 umol/kg, ip after 24 hrs; type: organism-based; details: in vivo
[12] = system: Mus musculus; test: Toxicity in human Bcl2 expressing B6 transgenic mouse at 120 umol/kg, ip administered as single dose after 24 hrs; type: organism-based; details: in vivo
[13] = system: BP3; test: as §2; type: functional, cell-based
[14] = Cytotoxicity against wild type mouse fibroblast assessed as induction of cell death at 10 uM by FITC-annexin V and propidium iodide assay; type: cell-based
Method in brief: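 Wild-type MEFs seeded at half a million per well in DMEM with 10% FCS. Next day compound added at 0, 2.5, 5.0, 7.5 or 10 μM. On the following day, floating and trypsinized adherent cells were pooled and stained with Annexin V-FITC and PI in binding buffer. Analyzed by flow cytometry, with double-negative cells counted as viable.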

[15] = system: Mus musculus; test: Induction of spleen weight shrinkage in human Bcl2 expressing B6 transgenic mouse at 72 umol/kg, ip administered as single dose after 24 hrs; type: functional
Method in brief: (§3)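 Age- and sex-matched B6Bcl2 transgenic mice (human BCL-2/IgH minigene, B cells accumulating in spleen), free of aggressive lymphoma. Single ip injection at 72 μmol/kg in 500 μL ethanol:Cremophor EL:saline 10:10:80; controls got vehicle alone. Killed with Avertin after 24 h and spleen weighed. Shrinkage expressed as percentage of maximum spleen-weight reduction.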

[16] = system: Mus musculus; test: Reduction of spleen weight in human Bcl2 expressing B6 transgenic mouse at 72 umol/kg, ip administered as single dose after 24 hrs; type: functional; parameters: scale not given: the % may be the effect or the level left; method in brief: as §3
[17] = system: BP3; test: Cytotoxicity against human BP3 cells expressing Bfl1/Mcl1 by FITC-annexin V and propidium iodide assay; type: functional, cell-based

Chain of Bcl-2-like protein 1 (Homo sapiens) (Q07817 whole entry): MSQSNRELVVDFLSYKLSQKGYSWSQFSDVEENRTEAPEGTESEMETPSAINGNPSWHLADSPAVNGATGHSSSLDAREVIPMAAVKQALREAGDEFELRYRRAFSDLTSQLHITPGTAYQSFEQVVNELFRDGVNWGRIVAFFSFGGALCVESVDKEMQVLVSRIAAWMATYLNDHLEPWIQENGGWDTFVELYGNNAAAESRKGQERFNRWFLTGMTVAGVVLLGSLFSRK

| SMILES | Activity [1] | EC50 [4] [µM] | EC50 [6] [µM] | EC50 [2] [µM] | EC50 [3] [µM] | EC50 [5] [µM] | further results |
| --- | --- | --- | --- | --- | --- | --- | --- |
| Cc1cc2c(CCC(C)C)c(O)c(O)cc2c(O)c1-c1c(C)cc2c(CCC(C)C)c(O)c(O)cc2c1O | Active |  |  |  |  |  |  |
| Cc1cc2c(C(=O)NC3CCCC3)c(O)c(O)cc2c(O)c1-c1c(C)cc2c(C(=O)NC3CCCC3)c(O)c(O)cc2c1O | Active | 13.7 |  | 12.2 | 8 | 8.5 |  |
| Cc1cc2c(CCc3ccccc3)c(O)c(O)cc2c(O)c1-c1c(C)cc2c(CCc3ccccc3)c(O)c(O)cc2c1O | Active | 9.8 | 4.14 | 2.4 | 0.58 | 0.92 | remaining at 1 h [7]: 80%; logPe [8]: -6.61 log cm/s; Stability [9]: Stable; remaining at 1 h, 4 µM [10]: 89%; Activity [11]: Non-toxic; Activity [12]: Non-toxic |
| Cc1cc2c(C(=O)NCCc3ccccc3)c(O)c(O)cc2c(O)c1-c1c(C)cc2c(C(=O)NCCc3ccccc3)c(O)c(O)cc2c1O | Active |  |  |  |  |  | remaining at 1 h [7]: 63%; logPe [8]: -6.49 log cm/s; remaining at 1 h, 4 µM [10]: 60% |
| Cc1cc2c(C(=O)NCc3cccc(Cl)c3)c(O)c(O)cc2c(O)c1-c1c(C)cc2c(C(=O)NCc3cccc(Cl)c3)c(O)c(O)cc2c1O | Active | 7.3 |  | 8.3 | 5.2 | 3.3 | Activity [13]: Dose-dependent effect |
| Cc1cc(C)c(CNC(=O)c2c(O)c(O)cc3c(O)c(-c4c(C)cc5c(C(=O)NCc6c(C)cc(C)cc6C)c(O)c(O)cc5c4O)c(C)cc23)c(C)c1 | Active |  |  |  |  |  |  |
| Cc1cc2c(C(=O)O)c(O)c(O)cc2c(O)c1-c1c(C)cc2c(C(=O)O)c(O)c(O)cc2c1O | inactive | > 30 | > 30 | > 30 | > 30 | > 30 | Activity [13]: Dose-dependent effect |
| Cc1cc2c(CC(C)C)c(O)c(O)cc2c(O)c1-c1c(C)cc2c(CC(C)C)c(O)c(O)cc2c1O | Active |  |  |  |  |  |  |
| Cc1cc2c(C(=O)NCC3CC3)c(O)c(O)cc2c(O)c1-c1c(C)cc2c(C(=O)NCC3CC3)c(O)c(O)cc2c1O | Active | > 10 |  |  |  |  |  |
| Cc1cc2c(C(=O)NCc3ccccc3)c(O)c(O)cc2c(O)c1-c1c(C)cc2c(C(=O)NCc3ccccc3)c(O)c(O)cc2c1O | Active | 9.3 |  | 13.7 | 3.6 | 4.6 |  |
| CN(C)CC[C@H](CSc1ccccc1)Nc1ccc(S(=O)(=O)NC(=O)c2ccc(N3CCN(Cc4ccccc4-c4ccc(Cl)cc4)CC3)cc2)cc1[N+](=O)[O-] |  |  |  |  |  |  | Activity [17]: inactive |

Now from value to compound, other results behind:

| Activity [1] | EC50 [4] [µM] | EC50 [6] [µM] | SMILES | EC50 [2] [µM] | EC50 [3] [µM] | EC50 [5] [µM] | further results |
| --- | --- | --- | --- | --- | --- | --- | --- |
| Active | 4.2 |  | CCC(NC(=O)c1c(O)c(O)cc2c(O)c(-c3c(C)cc4c(C(=O)NC(CC)c5ccccc5)c(O)c(O)cc4c3O)c(C)cc12)c1ccccc1 (centres undefined) |  |  | 1.5 |  |
| Active | 5.1 | 0.7 | Cc1cc2c(C(=O)NCCc3ccc(Cl)cc3)c(O)c(O)cc2c(O)c1-c1c(C)cc2c(C(=O)NCCc3ccc(Cl)cc3)c(O)c(O)cc2c1O |  |  | 1.3 |  |
| Active | 3.2 |  | Cc1cc2c(Cc3ccccc3)c(O)c(O)cc2c(O)c1-c1c(C)cc2c(Cc3ccccc3)c(O)c(O)cc2c1O | 8.3 | 1.28 | 1.2 |  |
| Active | 4.5 |  | Cc1cc2c(CC3CCCC3)c(O)c(O)cc2c(O)c1-c1c(C)cc2c(CC3CCCC3)c(O)c(O)cc2c1O | 11.2 | 10.9 | 1.8 | remaining at 1 h [7]: 81%; logPe [8]: -6.27 log cm/s; remaining at 1 h, 4 µM [10]: 75%; Activity [11]: Non-toxic; Activity [12]: Non-toxic |
|  | 3 | 0.2 | CCc1ccc(CCNC(=O)c2c(O)c(O)cc3c(O)c(-c4c(C)cc5c(C(=O)NCCc6ccc(CC)cc6)c(O)c(O)cc5c4O)c(C)cc23)cc1 | 1.7 | 0.36 | 0.4 | remaining at 1 h [7]: 94%; logPe [8]: -8.15 log cm/s; Stability [9]: Stable; remaining at 1 h, 4 µM [10]: 87%; Activity [14]: 80%; Activity [15]: 85%; Activity [11]: Toxic |
| Active |  |  | Cc1cc2c(C(=O)Nc3ccccc3)c(O)c(O)cc2c(O)c1-c1c(C)cc2c(C(=O)Nc3ccccc3)c(O)c(O)cc2c1O |  | 8 | 3.5 |  |
| inactive | > 24.5 |  | Cc1cc2cc(O)c(O)cc2c(O)c1-c1c(C)cc2cc(O)c(O)cc2c1O | > 10 | 13.4 | > 10 | Activity [15]: inactive; Activity [11]: Non-toxic |
| Active | 4.6 | 0.41 | Cc1cc2c(C(=O)NCCc3cccc(Cl)c3)c(O)c(O)cc2c(O)c1-c1c(C)cc2c(C(=O)NCCc3cccc(Cl)c3)c(O)c(O)cc2c1O | 3.2 | 7.8 | 0.99 | logPe [8]: -7.71 log cm/s; Stability [9]: Stable; remaining at 1 h, 4 µM [10]: 90%; Activity [14]: 80%; Activity [16]: 40%; Activity [11]: Toxic |
| Active | 4.8 |  | Cc1cccc(CNC(=O)c2c(O)c(O)cc3c(O)c(-c4c(C)cc5c(C(=O)NCc6cccc(C)c6)c(O)c(O)cc5c4O)c(C)cc23)c1 | 10.2 | 3.1 | 2.9 | Activity [13]: Dose-dependent effect |
| Active | 12.6 |  | Cc1cc2c(C(=O)Nc3cccc(C(F)(F)F)c3)c(O)c(O)cc2c(O)c1-c1c(C)cc2c(C(=O)Nc3cccc(C(F)(F)F)c3)c(O)c(O)cc2c1O | 12.2 | 28.7 | 16.7 | Activity [13]: Dose-dependent effect |
| Active | 4.9 | 0.9 | Cc1cc2c(C(=O)NCC3CCCCC3)c(O)c(O)cc2c(O)c1-c1c(C)cc2c(C(=O)NCC3CCCCC3)c(O)c(O)cc2c1O | 3.7 | 4.8 | 0.41 | remaining at 1 h [7]: 89%; logPe [8]: -6.67 log cm/s; Stability [9]: Stable; remaining at 1 h, 4 µM [10]: 90%; Activity [13]: Dose-dependent effect; Activity [14]: 80%; Activity [11]: Toxic |
| Active | 4.1 | 1.1 | Cc1cc2c(C(=O)NC3Cc4ccccc4C3)c(O)c(O)cc2c(O)c1-c1c(C)cc2c(C(=O)NC3Cc4ccccc4C3)c(O)c(O)cc2c1O | 3 | 7.1 | 0.94 |  |
| Active | 5.6 |  | Cc1cccc(CCNC(=O)c2c(O)c(O)cc3c(O)c(-c4c(C)cc5c(C(=O)NCCc6cccc(C)c6)c(O)c(O)cc5c4O)c(C)cc23)c1 |  |  | 0.7 |  |
| Active | 10.8 |  | Cc1cc2c(C(=O)Nc3ccc(Oc4ccccc4)cc3)c(O)c(O)cc2c(O)c1-c1c(C)cc2c(C(=O)Nc3ccc(Oc4ccccc4)cc3)c(O)c(O)cc2c1O | 8.5 | 17 | 10.1 |  |
| Active | 5.5 | 1.5 | Cc1cc2c(C(=O)NC(C)c3ccc(Cl)cc3)c(O)c(O)cc2c(O)c1-c1c(C)cc2c(C(=O)NC(C)c3ccc(Cl)cc3)c(O)c(O)cc2c1O (centres undefined) | 5 | 3.2 | 0.5 | remaining at 1 h [7]: 94%; logPe [8]: -7.92 log cm/s; Stability [9]: Stable; remaining at 1 h, 4 µM [10]: 71%; Activity [14]: 80%; Activity [16]: 40%; Activity [15]: 85%; Activity [11]: Toxic |

From ChEMBL document CHEMBL1158469 (J Med Chem, 2009)
